Results: ChEMBL document CHEMBL2331420, “Synthesis, cytotoxicity and antiplasmodial activity of novel ent-kaurane derivatives” (Eur J Med Chem, 2013)
Where a name gives a salt, the structure may show the parent alone.

Experiments:
[1] = Growth inhibition against human LoVo/DX cells after 72 hrs by inverted microscopy; type: functional
Outline: (§1)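 Cells seeded at 2×10^4 cells/well in MEM10FCS containing compound at the test concentrations and exposed continuously for 72 h at 37 °C, 10% CO₂, 98% humidity. Untreated control wells were counted daily to confirm exponential growth. Cells were stained with crystal violet and inspected by inverted microscope, and inhibition was judged against controls. GI50 (50% growth inhibition) is the mean of duplicate wells.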

LoVo = assay: Growth inhibition against human LoVo cells after 72 hrs by inverted microscopy; type: functional; outline: as §1
K562 = assay: Growth inhibition against human K562 cells after 72 hrs by inverted microscopy; type: functional; settings: K562, 72 h; outline: as §1
HeLa = assay: Growth inhibition against human HeLa cells after 72 hrs by inverted microscopy; type: functional; outline: as §1
[2] = Growth inhibition against human IGROV-ET cells after 72 hrs by inverted microscopy; type: functional; outline: as §1
PANC-1 = assay: Growth inhibition against human PANC1 cells after 72 hrs by inverted microscopy; type: functional; settings: PANC-1, 72 h; outline: as §1
[3] = Growth inhibition against human IGROV cells after 72 hrs by inverted microscopy; type: functional; outline: as §1
HT-29 = assay: Growth inhibition against human HT-29 cells after 72 hrs by inverted microscopy; type: functional; settings: HT-29, 72 h; outline: as §1
[4] = Cytotoxicity against human HepG2 cells after 24 hrs by MTT assay; type: cell-based
Outline: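 Hep G2A16 hepatoma cells kept in RPMI1640 with 5% FBS and gentamicin, trypsinised and plated at 4×10^4 cells/well, then left 18 h at 37 °C before dosing. Compounds were given in triplicate at four serial-dilution concentrations starting at 1000 µg/mL, with final DMSO 0.01%, for 24 h at 37 °C. MTT (6 mg/mL in PBS) was added for 1 h 30 min, solubilised in DMSO and read at 570 nm. Cytotoxic concentration was taken from the dose–response curve.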

Plasmodium falciparum = assay: Antiplasmodial activity against chloroquine-resistant Plasmodium falciparum W2 infected in human erythrocytes assessed as inhibition of parasite growth after 24 hrs by [3H]hypoxanthine incorporation assay; type: functional, organism-based
Outline: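 Ring-stage parasites, sorbitol-synchronised, in human O-negative erythrocytes in RPMI with 10% human plasma; plated at 1% parasitemia, 1% haematocrit. Compounds diluted from DMSO stocks in hypoxanthine-free medium, final DMSO 0.002%. After 24 h, [3H]-hypoxanthine (0.5 μCi/well) added for another 18 h at 37 °C. Incorporation compared with drug-free controls, IC50 by linear interpolation. Three experiments, each in triplicate.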

[5] = Selectivity index, ratio of CC50 for human HepG2 cells to IC50 for chloroquine-resistant Plasmodium falciparum W2 infected in human erythrocytes; type: functional
Outline: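 HepG2 hepatoma cells in RPMI1640 with 5% FBS, 4×10^4 cells/well, allowed 18 h at 37 °C. Four serial dilutions from 1000 µg/mL, final DMSO 0.01%, in triplicate, for 24 h at 37 °C. Cytotoxic concentration taken from the dose–response curve, then divided by the antiplasmodial IC50.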

[6] = Toxicity in RBC (unknown origin) assessed as hemolysis at 139 uM; type: cell-based; settings: erythrocyte

Row | Compound | GI50 [1] [µM] | GI50 (LoVo) [µM] | GI50 (K562) [µM] | GI50 (HeLa) [µM] | GI50 [2] [µM] | GI50 (PANC-1) [µM] | GI50 [3] [µM] | GI50 (HT-29) [µM] | CC50 at 24 h [4] [µM] | IC50 (Plasmodium falciparum) [µM] | Ratio CC50/IC50 [5] | Activity [6]
1 | COC(=O)[C@]1(C)CCC[C@@]2(C)[C@@H]3CC[C@@H]4C[C@@]3(CC[C@@H]21)C[C@@H]4CO | > 9.02 | > 9.02 | > 9.02 | > 9.02 | 7.23 | > 9.02 | > 9.02 | > 9.02 |  |  |  | 
2 | COC(=O)[C@]1(C)CCC[C@]2(C)[C@@H]1CC[C@@]13C[C@H](C[C@H]4O[C@]412)[C@@]1(CO1)C3 | > 8.66 | > 8.66 | > 8.66 | > 8.66 | > 8.66 | > 8.66 | > 8.66 | > 8.66 | 1240 | 10.4 | 119.1 | 
3 | COC(=O)[C@]1(C)CCC[C@]2(C)[C@@H]1CC[C@@]13C[C@H](C[C@H]4O[C@]412)[C@]1(CO1)C3 | > 8.66 | > 8.66 | > 8.66 | > 8.66 | > 8.66 | > 8.66 | > 8.66 | > 8.66 | 810 | 6.9 | 117.4 | Toxic
4 | C=C1[C@H]2CC[C@H]3[C@]4(C)CCC[C@@](C)(C(=O)OC)[C@H]4CC[C@]3(C2)[C@H]1O | > 9.02 | 8.21 | > 9.02 | 7.04 | > 9.02 | > 9.02 | 7.52 | 7.4 |  | 8.4 |  | 
5 | C=C1C[C@@]23CC[C@H]4[C@@](C)(CCC[C@@]4(C)C(=O)OC)[C@@H]2CC[C@H]1C3 | > 9.48 | > 9.48 | > 9.48 | > 9.48 | > 9.48 | > 9.48 | 8.44 | > 9.48 | 32.2 | 8.2 | 3.9 | 
6 | COC(=O)[C@]1(C)CCC[C@@]2(C)[C@@H]3CC[C@H]4C[C@]3(C=C4C)CC[C@@H]21 | > 9.48 | > 9.48 | > 9.48 | > 9.48 | > 9.48 | > 9.48 | > 9.48 | > 9.48 | 44.9 | 8.8 | 5.1 | 
7 | COC(=O)[C@]1(C)CCC[C@@]2(C)[C@@H]3CC[C@H]4C[C@@]3(CC[C@@H]21)C[C@]41CO1 | > 9.02 | > 9.02 | > 9.02 | > 9.02 | > 9.02 | > 9.02 | > 9.02 | > 9.02 | 111 | 9.6 | 11.5 | 
8 | C[C@@]1(C(=O)O)CCC[C@@]2(C)C3=CC[C@H]4C[C@@]3(CC[C@H]12)C[C@]41CO1 | > 9.48 | > 9.48 | > 9.48 | > 9.48 | > 9.48 | > 9.48 | > 9.48 | > 9.48 |  |  |  | 
9 | COC(=O)[C@]1(C)CCC[C@@]2(C)[C@@H]3CC[C@H]4C[C@@]3(CC[C@@H]21)[C@@H](O)[C@@H]4C | > 9.02 | > 9.02 | > 9.02 | > 9.02 | > 9.02 | > 9.02 | 8.34 | > 9.02 |  | 34.7 |  | 
10 | COC(=O)[C@]1(C)CCC[C@@]2(C)[C@@H]3[C@H](O)C[C@H]4C[C@@]3(CC[C@@H]21)C[C@@H]4CO | > 8.56 | > 8.56 | > 8.56 | > 8.56 | > 8.56 | > 8.56 | > 8.56 | > 8.56 |  | > 143 |  | 
11 | COC(=O)[C@]1(C)CCC[C@@]2(C)[C@@H]3[C@@H](O)C[C@H]4C[C@@]3(CC[C@@H]21)C[C@@H]4CO | > 8.56 | > 8.56 | > 8.56 | > 8.56 | > 8.56 | > 8.56 | > 8.56 | > 8.56 |  | > 143 |  | 
12 | COC(=O)[C@]1(C)CCC[C@@]2(C)[C@@H]3CC[C@H]4C[C@@]3(CC[C@@H]21)C[C@H]4C=O | > 9.02 | > 9.02 | > 9.02 | > 9.02 | > 9.02 | > 9.02 | > 9.02 | > 9.02 |  |  |  | 
13 | COC(=O)[C@]1(C)CCC[C@@]2(C)[C@@H]3CC[C@H]4C[C@@]3(CC[C@@H]21)C[C@@H]4C=O | > 9.02 | 8.69 | 8.18 | > 9.02 | > 9.02 | > 9.02 | > 9.02 | > 9.02 |  |  |  | 
14 | C[C@@]1(C(=O)O)CCC[C@@]2(C)C3=CC[C@@H]4C[C@@]3(CC[C@H]12)CC4=O |  |  |  |  |  |  |  |  |  | > 157 |  | 
15 | COC(=O)[C@]1(C)CCC[C@@]2(C)[C@@H]3CC[C@H]4C[C@@]3(CC[C@@H]21)C[C@@H]4C(=O)O |  |  |  |  |  |  |  |  |  | > 144 |  | 
16 | COC(=O)[C@]1(C)CCC[C@@]2(C)[C@@H]3CC[C@H]4C[C@@]3(CC[C@@H]21)C[C@@H]4C1NCCCN1 |  |  |  |  |  |  |  |  |  | 5.4 |  | 
17 | COC(=O)[C@]1(C)CCC[C@@]2(C)C3=CC[C@H]4C[C@@]3(CC[C@H]12)CC4CO (mixture of isomers) | > 9.02 | > 9.02 | > 9.02 | > 9.02 | > 9.02 | > 9.02 | > 9.02 | > 9.02 |  | 33.1 |  | 
18 | CCN(CC)CCCC(C)Nc1ccnc2cc(Cl)ccc12 (configuration not stated) [CHLOROQUINE] |  |  |  |  |  |  |  |  | 504 |  |  | 
19 | COc1cccc2c1C(=O)c1c(O)c3c(c(O)c1C2=O)C[C@@](O)(C(=O)CO)C[C@@H]3O[C@H]1C[C@H](N)[C@H](O)[C@H](C)O1 [DOXORUBICIN HYDROCHLORIDE] | 2.21 | 0.24 | 0.17 | 0.17 | 6.17 | 0.24 | 0.11 | 0.15 |  |  |  | 
20 | C=C1C[C@@]23CC[C@@H]4[C@](C)(C(=O)O)CCC[C@@]4(C)C2=CC[C@@H]1C3 [GRANDIFLORENIC ACID] |  |  |  |  |  |  |  |  |  | 23.3 |  | 
21 | C=C1C[C@@]23CC[C@H]4[C@@](C)(CCC[C@@]4(C)C(=O)O)[C@@H]2CC[C@@H]1C3 [KAURENOIC ACID] | > 9.92 | > 9.92 | > 9.92 | > 9.92 | > 9.92 | > 9.92 | > 9.92 | > 9.92 | 192 | 21.1 | 9.1 | 
